Reference: ChEMBL document CHEMBL3992541, “Combined treatment with zingerone and its novel derivative synergistically inhibits TGF-β1 induced epithelial-mesenchymal transition, migration and invasion of human hepatocellular carcinoma cells” (2017)
The source made the active and inactive calls. The calls are words filed in the database; no cut-off is given here.

Experiments:
SNU-182 [1] = experiment: Growth inhibition of human SNU182 cells at <12.5 uM after 48 hrs by CCK8 assay; format: functional, cell-based
SNU-182 [2] = experiment: Growth inhibition of human SNU182 cells assessed as cell survival at 12.5 uM after 48 hrs by CCK8 assay relative to control; format: functional; details: SNU-182, 48 h, read-out: Survival
Summary of the method: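 SNU182 human hepatocellular carcinoma cells were exposed to compound at 6.25, 12.5, 25, 50 and 100 µM in serum-free DMEM for 48 h. Viability was read by CCK-8, where WST-8 is reduced by cellular dehydrogenases to a soluble formazan, and expressed as survival relative to vehicle control. Values are mean±SD of triplicates.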

SNU-182 [3] = experiment: Growth inhibition of human SNU182 cells after 48 hrs by CCK8 assay; format: functional, cell-based
SNU-182 [4] = experiment: Inhibition of TGFbeta1-induced epithelial-mesenchymal transition in human SNU182 cells assessed as reduction in downregulation of E-cadherin expression at 12.5 uM preincubated for 2 hrs followed by TGFbeta1 addition measured after 48 hrs by Western blot method; format: functional, cell-based
Summary of the method: (§1)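 SNU182 cells pretreated 2 h with single agents (12.5 or 40 µM) or the mixture (20 and 40 µM), then stimulated with TGF-β1 5 ng/ml for 48 h. E-cadherin and Snail protein detected by Western blot, with GAPDH as loading control.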

SNU-182 [5] = experiment: Inhibition of TGFbeta1-induced epithelial-mesenchymal transition in human SNU182 cells assessed as reduction in upregulation of Snail expression at 12.5 uM preincubated for 2 hrs followed by TGFbeta1 addition measured after 48 hrs by Western blot method; format: functional, cell-based; summary of the method: as §1
SNU-182 [6] = experiment: Inhibition of TGFbeta1-induced epithelial-mesenchymal transition in human SNU182 cells assessed as reduction in MMP2 mRNA expression at 12.5 uM preincubated for 2 hrs followed by TGFbeta1 addition measured after 48 hrs by qRT-PCR method; format: functional, cell-based
Summary of the method: (§2)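 SNU182 cells pretreated 2 h with single agents (12.5 or 40 µM) or the mixture (20 or 40 µM), then TGF-β 5 ng/ml for 48 h. MMP-2 and MMP-9 mRNA measured by RT-PCR with densitometry and by qRT-PCR, fold change by the 2^-ΔΔCt method. Mean±SD of triplicates.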

SNU-182 [7] = experiment: Inhibition of TGFbeta1-induced epithelial-mesenchymal transition in human SNU182 cells assessed as reduction in MMP9 mRNA expression at 12.5 uM preincubated for 2 hrs followed by TGFbeta1 addition measured after 48 hrs by qRT-PCR method; format: functional, cell-based; summary of the method: as §2

CCCCC/C=C/C(=O)CCc1ccc(O)c(OC)c1 [SHOGAOL]
growth inhibition (GI) (SNU-182 [1]): inactive | viability at 12.5 µM (SNU-182 [2]): > 90% | growth inhibition (GI) (SNU-182 [3]): Dose-dependent effect | inhibition (SNU-182 [4]): inactive | inhibition (SNU-182 [5]): inactive | inhibition (SNU-182 [6]): inactive | inhibition (SNU-182 [7]): inactive
